Data as given in ChEMBL document CHEMBL5154888 (Eur J Med Chem, 2022).
Active and inactive are the calls of the source. The rule behind the calls is not given here.

Key:
[1] = target: T1, Glutamate NMDA receptor; Grin1/Grin2a (Rattus norvegicus) (UniProt P35439+Q00959); assay: (§1) Inhibition of eGFP-tagged rat GluN1/GluN2A transfected in human tsA201 cells assessed as recovery of glycine/NMDA-induced current at 10 uM treated for 40 secs followed by application of +60 mV holding potential for 5 secs measured after 40 secs of compound removal by whole-cell patch-clamp method relative to control; assay type: cell-based; details: time 85.0 sec
Method in brief: (§2)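 tsA201 cells transfected with rat GluN1, rat GluN2A and eGFP (0.5:1:1); dl-APV 200 μM added at transfection. Whole-cell recording at rt, held at −60 mV. Agonist is 100 μM NMDA + 10 μM glycine; blocker at 10 μM applied by piezo until steady state. A 5 s jump to +60 mV is made during block and again after blocker washout. Block is computed from steady-state current ratios, and recovery as current after removal over current before application.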

Caenorhabditis elegans [2] = assay: Neuroprotective activity against transgenic Caenorhabditis elegans CL2355 assessed as A-beta aggregration-induced reversal of disrupted chemotaxis behaviour by measuring chemotaxis index at […] treated for 72 hrs followed by compound washout and odorant addition for 1 hr; assay type: functional, organism-based; details: dose 1.5 µM
[3] = target: T1, Glutamate NMDA receptor; Grin1/Grin2a (Rattus norvegicus); assay: Inhibition of eGFP-tagged rat GluN1/GluN2A transfected in human tsA201 cells assessed as blockade of glycine/NMDA-induced current at 10 uM treated for 40 secs measured at +60 mV holding potential applied for 5 secs by whole-cell patch-clamp method relative to control; assay type: cell-based; details: time 45.0 sec; method in brief: as §2
Mus musculus [4] = assay: Upregulation of phosphorylated-GluN2B levels at Tyr1472 residue in hippocampus of 5XFAD transgenic AD mouse model at 5 mg/kg, po by Western blot analysis; assay type: functional, organism-based
Method in brief: (§3)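 5XFAD mice treated at 5 mg/kg/day for 4 weeks, n = 3–4 per group. Western blot quantifies GluN2A, PSD95, calbindin, p-Fyn/Fyn, p-GluN2B(Tyr1472)/GluN2B, and nuclear versus cytosolic p-CREB ratio. Values normalised to WT as 100%.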

Mus musculus [5] = assay: Upregulation of PSD in hippocampus of 5XFAD transgenic AD mouse model at 5 mg/kg, po by Western blot analysis; assay type: functional, organism-based; method in brief: as §3
Caenorhabditis elegans [6] = assay: Effect on locomotory activity in transgenic Caenorhabditis elegans CL2006 model of paralysis assessed as reduction in defective locomotion by measuring motor index at 0.1 to 10 uM by motor behaviour assay; assay type: functional, organism-based; details: dose 0.1-10 µM
Method in brief: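 C. elegans CL2006 (constitutive human Aβ1–42), synchronised by hypochlorite and hatched as L1. Compounds in DMSO diluted into water, 1% DMSO final; tested at 0.1–10 μM. Treatment in liquid culture, 25–30 L1 worms per well with inactivated OP50, 4 days at 20 °C. Defective locomotion scored as motor index; N2 is the reference strain.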

[7] = target: T1, Glutamate NMDA receptor; Grin1/Grin2a (Rattus norvegicus); assay: Inhibition of eGFP-tagged rat GluN1/GluN2A transfected in human tsA201 cells assessed as blockade of glycine/NMDA-induced current at 10 uM treated for 40 secs measured at -60 mV holding potential after returning from +60 mV application for 5 secs by whole-cell patch-clamp method relative to control; assay type: cell-based; details: time 45.0 sec
Mus musculus [8] = assay: Upregulation of calbindin D-28K levels in hippocampus of 5XFAD transgenic AD mouse model at 5 mg/kg, po by Western blot analysis; assay type: functional, organism-based; method in brief: as §3
Mus musculus [9] = assay: Upregulation of phosphorylated-Fyn levels in hippocampus of 5XFAD transgenic AD mouse model at 5 mg/kg, po by Western blot analysis; assay type: functional, organism-based; method in brief: as §3
Mus musculus [10] = assay: Recovery of cognitive function in 5XFAD transgenic AD mouse model assessed as long term memory by measuring increase in discrimination index at 5 mg/kg/day, po for 4 weeks measured after 5 days of habituation by novel object recognition test; assay type: functional, organism-based; details: time 33.0 day
Method in brief: (§4)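 5XFAD mice, 6 months old, treated at 5 mg/kg/day for 4 weeks; n = 8–11 per group, with WT controls. Novel object recognition test: discrimination index from exploration time of novel versus familiar object, tested at 2 h (short-term) and 24 h (long-term).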

[11] = target: T1, Glutamate NMDA receptor; Grin1/Grin2a (Rattus norvegicus); assay: as §1, with “assessed as weighted time constant for recovery of” for “assessed as recovery of”, “patch-clamp method” for “patch-clamp method relative to control”; assay type: cell-based; details: time 85.0 sec
[12] = target: T1, Glutamate NMDA receptor; Grin1/Grin2a (Rattus norvegicus); assay: Inhibition of eGFP-tagged rat GluN1/GluN2A transfected in human tsA201 cells assessed as weighted time constant for blockade of glycine/NMDA-induced current at 10 uM at 1 sec by whole-cell patch-clamp method; assay type: cell-based
Mus musculus [13] = assay: Recovery of cognitive function in 5XFAD transgenic AD mouse model assessed as short term memory by measuring increased discrimination index at 5 mg/kg/day, po for 4 weeks measured after 4 days of habituation by novel object recognition test; assay type: functional, organism-based; details: time 32.0 day; method in brief: as §4
Glutamate NMDA receptor = assay: Inhibition of NMDA receptor in NMDA-stimulated rat cerebellar granule neurons assessed as measuring intracellular calcium concentration in presence of glycine by Fura2-AM dye based fluorescence assay; assay type: cell-based; details: cerebellar granule neurone
[14] = target: Glutamate NMDA receptor; Grin1/Grin2a (Rattus norvegicus, UniProt P35439+Q00959); assay: Inhibition of eGFP-tagged rat GluN1-1a/GluN2A transfected in human tsA201 cells assessed as inhibition glutamate-induced current measured at -65 mV holding potential applied for 10 secs by whole-cell patch-clamp method; assay type: cell-based
in vitro = details: PAMPA

SMILES: CC12CC3CC(C)(C1)CC(N)(C3)C2
- inhibition [1]: 93.6%
- Activity (Caenorhabditis elegans [2]): Active
- inhibition [3]: -3.9%
- Activity (Mus musculus [4]): Active
- Activity (Mus musculus [5]): Active
- Activity (Caenorhabditis elegans [6]): Active
- inhibition [7]: 86.2%
- Activity (Mus musculus [8]): Active
- Activity (Mus musculus [9]): Active
- Activity (Mus musculus [10]): Active
- TIME [11]: 0.00178 h
- inhibition [12]: Active
- Activity (Mus musculus [13]): Active

SMILES: COc1cc2c(cc1OC)C1CC3(C)CC2CC(N)(C1)C3
- IC50 (Glutamate NMDA receptor): 517 µM

SMILES: CC(=O)c1ccc2c(c1)C1CC3(C)CC2CC(N)(C1)C3 (centres undefined)
- IC50 (Glutamate NMDA receptor): 323 µM

SMILES: CNC1(c2ccccc2Cl)CCCCC1=O (centres undefined) [KETAMINE]
- IC50 [14]: 1 µM

SMILES: CCn1cc(C(=O)O)c(=O)c2cc(F)c(N3CCNC(C)C3)c(F)c21 (centres undefined) [LOMEFLOXACIN]
- Papp (in vitro): 0.86 ×10⁻⁶ cm/s

SMILES: CC12CC3CC(N)(CC(C1)c1cc([N+](=O)[O-])ccc13)C2 (centres undefined)
- IC50 (Glutamate NMDA receptor): 164 µM

SMILES: CN(C)C12CC3CC(C)(CC(C1)c1cc([N+](=O)[O-])ccc13)C2 (centres undefined)
- IC50 (Glutamate NMDA receptor): 309 µM
